{"source": "paper PMC6349498", "about": "(Drug testing and analysis, 2018)", "key": {"[1]": {"assay": "OT stability in water", "type": "physicochemical", "conditions": "spiked 9.9, 24.8, 154 and 385 ng/mL in water; 10°C; up to 5 days; LCMS", "outline": "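Water was spiked with OT and OT-d5 at final 9.9, 24.8, 154 and 385 ng/mL and held at 10°C for variable times, matching the urine spikes. OT and OT-d5 levels were quantitated by HRAM orbitrap LCMS (positive heated ESI, targeted SIM). Means and standard deviation were reported.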"}, "[2]": {"type": "in vivo, human", "outline": "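Healthy male and post-menopausal female volunteers self-dosed intranasally. Male: 100 IU (10 IU/puff, 5 puffs per nostril, alternating), then 20 IU (1 puff per nostril) after one-week washout. Female: 100 IU (50 IU/puff) compounded metered spray. Serum (male), urine and saliva were sampled baseline to 120–240 min and frozen at −80°C. Samples were C18 SPE-extracted with OT-d5 internal standard and analysed by orbitrap targeted SIM (m/z 562.25503); urine was creatinine-adjusted.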"}, "[3]": {"assay": "OT stability in human urine", "type": "in vitro ADME", "conditions": "human urine spiked 9.9-385 ng/mL; 10°C; up to 5 days; LCMS"}, "[4]": {"assay": "OT stability in human serum", "type": "in vitro ADME", "conditions": "added to human serum; 4°C or room temperature (23°C); up to 24 hours; LCMS", "outline": "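OT and OT-d5 were added to human serum and held at room temperature (~23°C) or 4°C for 24 h. Levels were compared with pre-incubation values. Serum (500 µL) was spiked with OT-d5, acidified with 4% phosphoric acid, then C18 SPE-purified. Quantitation was by HRAM orbitrap LCMS in positive heated ESI targeted SIM mode.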"}, "[5]": {"conditions": "plasma from men and non-pregnant women; 60 minute incubation at 37°C; cited from earlier work"}, "[6]": {"conditions": "healthy volunteer, n=1, 100 IU intranasal (OxyLuv), saliva"}, "[7]": {"conditions": "male, human, serum, inhaled or intranasal, 100 IU"}}, "note": "Like-named read-outs stand apart in the source and are kept apart here.", "data": [{"compound": "CC[C@H](C)[C@@H]1NC(=O)[C@H](Cc2ccc(O)cc2)NC(=O)[C@@H](N)CSSC[C@@H](C(=O)N2CCC[C@H]2C(=O)N[C@@H](CC(C)C)C(=O)NCC(N)=O)NC(=O)[C@H](CC(N)=O)NC(=O)[C@H](CCC(N)=O)NC1=O", "note": "[OT, Oxytocin]", "values": [{"measurement": "stability in water", "setting": "[1]", "value": "remained stable"}, {"measurement": "time after the peak at which levels decreased to below detection limits", "setting": "[2]; 2 volunteers, 20 IU or 100 IU intranasal, serum, urine, saliva, summary", "value": "1 to 2", "unit": "h"}, {"measurement": "time of peak levels in serum, urine and saliva after each dose", "setting": "[2]; 2 volunteers, 20 IU or 100 IU intranasal, summary over matrices", "value": "15 to 30", "unit": "min"}, {"measurement": "time of elimination of saliva OT to levels below LLOD", "setting": "[2]; after intranasal OT, saliva, LLOD 10 pg/mL", "value": "2 to 3", "unit": "h"}, {"measurement": "time of peak saliva OT level", "setting": "[2]; healthy volunteer, n=1, 20 IU intranasal (OxyLuv), saliva", "value": 15, "unit": "min"}, {"measurement": "peak saliva OT level", "setting": "[2]; [6]", "value": "392,000 pg/mL"}, {"measurement": "time of peak saliva OT level", "setting": "[2]; [6]", "value": 15, "unit": "min"}, {"measurement": "time of decrease of serum OT to baseline", "setting": "[2]; healthy volunteer, n=1, 100 IU intranasal (OxyLuv), serum", "value": "≤ 60", "unit": "min"}, {"measurement": "time of peak urine OT excretion", "setting": "[2]; healthy volunteer, n=1, 100 IU intranasal (OxyLuv), urine", "value": 30, "unit": "min"}, {"measurement": "Cmax", "setting": "[2]; [7]", "value": 0.08, "unit": "ng/mL"}, {"measurement": "Tmax", "setting": "[2]; [7]", "value": 15, "unit": "min"}, {"measurement": "stability in urine after the initial drop", "setting": "[3]", "value": "stayed at those low levels"}, {"measurement": "change in level compared to pre-incubation level", "setting": "[4]", "value": "< 15", "unit": "%"}, {"measurement": "OT degradation in plasma", "setting": "[5]", "value": "little or no OT degradation"}]}, {"compound": "OT-leucyl-d3-glycinamide-d2 [OT-d5]", "values": [{"measurement": "stability in water", "setting": "[1]", "value": "remained stable"}, {"measurement": "stability in urine after the initial drop", "setting": "[3]", "value": "stayed at those low levels"}, {"measurement": "change in level compared to pre-incubation level", "setting": "[4]", "value": "< 15", "unit": "%"}]}]}
